Data: PubChem BioAssay
Calls of active or inactive are those of the source.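 The calls were made as follows, unless noted: active = viability loss from added drug above about 55%, and viability with drug at most 40%, in both replicates (limit read from the data, passing the limit was not always enough); inconclusive = both conditions met in only one replicate; inactive = neither replicate meets both conditions.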

How the values were obtained:
[1] = HUVEC growth inhibition – cell-based, human, primary screen (AID 575;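 active = viability at or below 30% in both replicate assays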;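 also: 100% = median of untreated cell wells with 0.1% DMSO on each plate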); details: HUVEC proliferation, CellTiter-Glo luminescence, 72 h; at 10 µM; stronger effect = lower value
Procedure, shortened: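 Test system: primary human umbilical vein endothelial cells; medium: endothelial basal medium with 2% FBS plus growth supplements; dosing: 10 µM compound only; times: 72 h treatment at 37 °C; signal: CTG luminescence; read-out: % viability relative to median vehicle-well signal on each plate; control set: vehicle and MePR control wells; plate: 384-well, collagen-coated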

[2] = H69AR cell proliferation blockers – human, duplicate replicates, primary screen (AID 580;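 active = viability at or under a set limit in both replicates, limit being median viability minus 3 SD, cut at about 48% in these data, passing the limit was not always enough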;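 also: 100% = mean luminescence of untreated wells and 0% = no signal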); details: H69AR lung tumor cells viability, ATP luminescence, 72 h; at 10 µM; stronger effect = lower value
[3] = MRP1 drug-resistance reversers in H69AR cells – cell-based, doxorubicin co-treatment, pilot screen (AID 601); details: CellTiter-Glo, 72 h, at 10 µM; for differential viability (reversal): stronger effect = higher value
[4] = yeast transport mutant growth inhibition pilot in 384-well plates, post-Golgi transport modulator project (AID 636; in the data active = inhibition above about 31%); details: absorbance 615 nm, about 18 h, stronger effect = higher value
[5] = growth suppression of yeast trafficking mutant, preliminary HTS, modulators of trafficking downstream of Golgi apparatus project, 1536-format plate, OD 615 nm (AID 637; in the data active = inhibition above about 30%); details: yeast transport mutant growth, absorbance 615 nm, 18 h; stronger effect = higher value
[6] = H69AR cells + 2 uM doxorubicin, measured here: viability with 2 uM doxorubicin, stronger effect = lower value
[7] = H69AR cells, compound alone cytotoxicity

Structure (SMILES) | viability [1] | viability [2] | differential viability (reversal) ([3]; H69AR cells + 2 uM doxorubicin) | viability [3, 6] [%] | viability [3, 7] [%] | inhibition [4] | inhibition [5]
O=C(CCCN1C(=O)c2ccccc2C1=O)NCc1cccnc1 | 95.9% (inactive) | 94.2% (inactive) | 2.95% (inactive) | 91.3 | 94.2 | -2.13% (inactive) | -3.49% (inactive)
CCOC(=O)C1CCN(C(=O)CN(Cc2ccccc2)S(C)(=O)=O)CC1 | 112% (inactive) | 92.1% (inactive) | -1.19% (inactive) | 93.3 | 92.1 | -6.4% (inactive) | 2.7% (inactive)
O=C(NC1CC2CCC1C2)c1ccc(CN2CCOCC2)cc1 (centres undefined) | 99.9% (inactive) | 96.9% (inactive) | 2.98% (inactive) | 93.9 | 96.9 | -2.89% (inactive) | -2.7% (inactive)
CC(=O)N1CCN(S(=O)(=O)c2ccc(S(=O)(=O)NCC(C)C)cc2)CC1 | 111% (inactive) | 88.5% (inactive) | 2.16% (inactive) | 86.4 | 88.5 | -5.73% (inactive) | 0.16% (inactive)
COc1cccc2cc(C(=O)n3ccc(C)n3)c(=O)oc12 | 111% (inactive) | 93.4% (inactive) | 2.8% (inactive) | 90.6 | 93.4 | -3.29% (inactive) | 7.14% (inactive)
O=C(Cn1cnc2sc(-c3ccccc3)cc2c1=O)N1CCOCC1 | 116% (inactive) | 97% (inactive) | 3.61% (inactive) | 93.4 | 97 | -1.58% (inactive) | 1.75% (inactive)
CCN(CC(=O)O)S(=O)(=O)c1cc(Cl)ccc1Cl | 96.5% (inactive) | 90.9% (inactive) | -1.08% (inactive) | 92 | 90.9 | -7.2% (inactive) | -1.75% (inactive)
CCc1c(C(=O)Nc2cc(C)ccc2OC)[nH]c(C)c1C(C)=O | 45.3% (inactive) | 82% (inactive) | -1.42% (inactive) | 83.5 | 82 | -2.8% (inactive) | 14.3% (inactive)
Cc1cc(NCCCn2ccnc2)n2c(nc3ccccc32)c1C#N | 94% (inactive) | 100% (inactive) | 7.14% (inactive) | 93.3 | 100 | 4.29% (inactive) | 6.51% (inactive)
Cc1ccc(C(=O)Nc2ccc3c(c2)OCO3)o1 | 83% (inactive) | 69.6% (inactive) | -5.72% (inactive) | 75.3 | 69.6 | -2.6% (inactive) | -3.81% (inactive)
COc1cccc(-n2c(SCC(=O)OC(C)C)nnc2-c2cccnc2)c1 | 88.3% (inactive) | 97.4% (inactive) | 4.17% (inactive) | 93.2 | 97.4 | -1.32% (inactive) | -3.02% (inactive)
CCc1c(C)nc(N2CCN(Cc3ccccc3)CC2)[nH]c1=O | 115% (inactive) | 103% (inactive) | 18.8% (inactive) | 84.6 | 103 | -0.53% (inactive) | 0.32% (inactive)
O=C(NCCc1ccccc1)c1cc(-c2ccco2)on1 | 81.3% (inactive) | 88.6% (inactive) | – | – | – | -4.08% (inactive) | 7.94% (inactive)
COc1ccccc1NS(=O)(=O)c1ccc(NC(=O)c2nc3ncccn3n2)cc1 | 94.7% (inactive) | 96.3% (inactive) | 11.2% (inactive) | 85.1 | 96.3 | -1.17% (inactive) | 7.3% (inactive)
CCOc1ccc2cc(C#N)c(SCC(=O)N3CCC(C)CC3)nc2c1 | 43.5% (inactive) | 34.4% (active) | 0.44% (inactive) | 33.9 | 34.4 | -8.8% (inactive) | -1.11% (inactive)
C=CCNc1oc(-c2cccc3ccccc23)nc1C#N | 92.5% (inactive) | 84.8% (inactive) | 0.75% (inactive) | 84.1 | 84.8 | -5.47% (inactive) | -0.95% (inactive)
O=C(NCc1nc2ccccc2[nH]1)c1ccco1 | 106% (inactive) | 90.7% (inactive) | 7.09% (inactive) | 83.7 | 90.7 | -4.13% (inactive) | -1.9% (inactive)
CC1(C)CC(=O)c2cc(OCC(=O)N3CCN(c4ccccc4F)CC3)ccc2O1 | 99.1% (inactive) | 91.8% (inactive) | 2.9% (inactive) | 88.9 | 91.8 | -0.13% (inactive) | 2.06% (inactive)
Cc1ccc2nc(CSc3nnc(-c4ccco4)n3-c3ccccc3)cc(=O)n2c1 | 109% (inactive) | 87.2% (inactive) | -10.8% (inactive) | 98 | 87.2 | 4.81% (inactive) | 16.4% (inactive)
COc1ccc(NC(=O)c2ccco2)cc1NC(=O)c1cccs1 | 92.2% (inactive) | 88.5% (inactive) | -3.49% (inactive) | 92 | 88.5 | 0.13% (inactive) | 13.8% (inactive)
O=C(O)C1C2CCC(O2)C1C(=O)Nc1cccc(F)c1 (centres undefined) | 80.9% (inactive) | 90.8% (inactive) | 10.3% (inactive) | 80.5 | 90.8 | -4.74% (inactive) | 3.02% (inactive)
CSc1ccc2c(c1)N(CCC1CCCCN1C)c1ccccc1S2 (centres undefined) | 2.44% (active) | – | 0.67% (inactive) | 1.26 | 1.93 | – | –
CSc1nnc2c3ccccc3n(Cc3ccccc3)c2n1 | – | 31.6% (active) | 1.23% (inactive) | 30.3 | 31.6 | -2.37% (inactive) | 2.54% (inactive)

Structure (SMILES) | viability [1] | viability [2] | differential viability (reversal) ([3]; H69AR cells + 2 uM doxorubicin) | viability [3, 6] [%] | viability [3, 7] [%] | inhibition [4] | inhibition [5]
CCCn1c(N2CCN(CC(=O)NCc3cccs3)CC2)nc2ccccc21 | 97.6% (inactive) | – | -0.505% (inactive) | 60.4 | 59.9 | -4.47% (inactive) | 6.03% (inactive)
COc1cccc2c1C(=O)c1c(O)c3c(c(O)c1C2=O)C[C@@](O)(C(C)=O)C[C@@H]3O[C@H]1C[C@H](N)[C@H](O)[C@H](C)O1 | 5.46% (active) | – | – | – | – | -2.73% (inactive) | -0.17% (inactive)
CCOC(=O)c1cc2sccc2n1CC(=O)Nc1ccc2c(c1)OCCO2 | 87.4% (inactive) | – | 7.47% (inactive) | 65.2 | 72.6 | -6.1% (inactive) | 0.95% (inactive)
c1ccc(-n2ncc3c(NCc4cccs4)ncnc32)cc1 | 79% (inactive) | – | -10.5% (inactive) | 52.3 | 41.8 | -7.73% (inactive) | 2.22% (inactive)
CN1CCCN(C(c2ccccc2)c2ccc(Cl)cc2)CC1 (centres undefined) | 54.3% (inactive) | – | -24.5% (inactive) | 69.4 | 44.8 | – | –
Cn1cc(-c2nc3ccccc3[nH]2)c2ccccc21 | 81% (inactive) | – | -9.86% (inactive) | 72 | 62.2 | -7.33% (inactive) | -0.63% (inactive)
COc1cc(-n2nc(C)c3c2OC(N)=C(C#N)C3c2ccccc2)c(Cl)c(Br)c1O (centres undefined) | 50% (inactive) | – | 1.54% (inactive) | 68 | 69.5 | -6.4% (inactive) | -4.6% (inactive)
Cc1cc2oc(=O)cc(CN3CCCCC3)c2cc1C(C)C | 52.5% (inactive) | – | 0.87% (inactive) | 51.2 | 52.1 | -1.82% (inactive) | -2.06% (inactive)
CC(C)Cn1c(N)c(C(=O)NCCN2CCOCC2)c2nc3ccccc3nc21 | 52.3% (inactive) | – | -23.6% (inactive) | 79.3 | 55.7 | -5.2% (inactive) | 3.65% (inactive)
OCCNc1ncnc2c1c(-c1ccccc1)c(-c1ccccc1)n2Cc1ccco1 | – | 72.4% (inactive) | 23.7% (inactive) | 48.8 | 72.4 | -5.66% (inactive) | 15.7% (inactive)
N#CC(C(=O)NCCc1ccccc1)c1nc2ccccc2nc1N1CCOCC1 (centres undefined) | 82.7% (inactive) | – | -3.4% (inactive) | 62.6 | 59.2 | -0.53% (inactive) | -5.71% (inactive)
NC(=O)SCC(=O)Nc1cccc(Cl)c1 | 58.4% (inactive) | – | 9.55% (inactive) | 56.8 | 66.4 | -5.19% (inactive) | 2.06% (inactive)
CCOC(=O)C1=C(Cn2cnc3ccccc32)NC(=O)NC1c1cc(C)ccc1C (centres undefined) | 93.7% (inactive) | – | -17.6% (inactive) | 60.1 | 42.5 | -1.71% (inactive) | 1.43% (inactive)
CC(C)(C)C1CCc2onc(C(=O)Nc3cnn(Cc4ccc(F)cc4)c3)c2C1 (centres undefined) | – | 32.9% (active) | -17.6% (inactive) | 50.6 | 32.9 | 0% (inactive) | 3.02% (inactive)
O=c1[nH]c2ccccc2n1CCCN1CCN(C(c2ccccc2)c2ccccc2)CC1 | 75.3% (inactive) | – | -29.9% (inactive) | 41.1 | 11.2 | – | –
Cc1ccc(C2C3CN(C(C)C)CC=C3C(C#N)=C(N)C2(C#N)C#N)cc1 (centres undefined) | 62.9% (inactive) | – | – | – | – | -6.27% (inactive) | 1.43% (inactive)
O=c1c2ccccc2nc(-c2cccc(Cl)c2)n1O | 84.6% (inactive) | – | -14.1% (inactive) | 60.1 | 45.9 | -3.68% (inactive) | 0.32% (inactive)
COc1ccc(CCN2CCC(Nc3nc4ccccc4n3Cc3ccc(F)cc3)CC2)cc1 | 1.47% (active) | – | 0.16% (inactive) | 0.36 | 0.52 | – | –
CC(NCCC(c1ccccc1)c1ccccc1)c1ccccc1 (centres undefined) | 2.03% (active) | – | -0.87% (inactive) | 2.41 | 1.54 | 3.77% (inactive) | -5.67% (inactive)
COc1ccc(Cn2c(C)nc3c(c2=O)c2nc4ccccc4nc2n3Cc2ccco2)cc1 | 62% (inactive) | – | 3.86% (inactive) | 30.8 | 34.6 | -1.71% (inactive) | 5.56% (inactive)
CC[C@H]1CN2CCc3cc(OC)c(OC)cc3[C@@H]2C[C@@H]1C[C@H]1NCCc2cc(OC)c(OC)cc21 | 11% (active) | – | 10.2% (inactive) | 13.3 | 23.5 | -1.69% (inactive) | 2.17% (inactive)
COC(=O)C(F)(F)Sc1c(C)[nH]c2ccccc12 | – | 92.2% (inactive) | 1.54% (inactive) | 90.6 | 92.2 | -2.37% (inactive) | -1.43% (inactive)
